Compound activity: PubChem BioAssay, several laboratories
ATG4B inhibitor: ATG4B protease inhibitors, primary screen, biochemical, fluorescence, uHTS. Cysteine protease ATG4B (Homo sapiens), Q9Y4P1. ATG4B cleavage of LC3-PLA2, NBD-HPC fluorescence, 1 h. inhibition, % at 8.33 µM. 340,000 tested, 0.51% active; in the data active = inhibition above about 40%
MC4R ag barr: MC4R agonists recruiting beta-arrestin, primary screen, cell-based, luminescence, agonist arm of biased-ligand search. Melanocortin receptor 4 (Homo sapiens), P32245. U2OS MC4R beta-arrestin complementation; percent of melanotan II response, DMSO zero. activation, % at 8.9 µM. 360,000 tested, 0.98% active. AID 540308, 2011;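 active = activation above a per-plate cutoff, the mean activation of sample wells on that plate plus 3 SD, cut at about 8% in these data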
Target sequence (P32245 whole entry, looked up): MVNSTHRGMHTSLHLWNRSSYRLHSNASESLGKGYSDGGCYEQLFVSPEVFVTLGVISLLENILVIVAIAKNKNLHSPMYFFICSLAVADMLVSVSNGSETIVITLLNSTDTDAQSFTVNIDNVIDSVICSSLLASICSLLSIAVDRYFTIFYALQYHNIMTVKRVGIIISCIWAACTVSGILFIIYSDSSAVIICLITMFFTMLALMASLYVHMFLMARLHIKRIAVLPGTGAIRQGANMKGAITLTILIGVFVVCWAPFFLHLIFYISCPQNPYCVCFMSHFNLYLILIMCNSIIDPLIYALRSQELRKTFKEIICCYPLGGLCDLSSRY
MC4R antag cAMP: MC4R antagonists of cAMP signaling, primary screen, cell-based, TR-FRET, antagonist arm of biased-ligand search | Melanocortin receptor 4 (Homo sapiens), P32245 | MC4R-expressing cells, MTII-stimulated cAMP, LANCE TR-FRET | inhibition, % at 6.5 µM | 360,000 tested, 0.48% active | AID 540295, 2011;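 active = inhibition above its plate's cutoff, the mean of tested wells on that plate plus 3 SD, cut at about 29% in these data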;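 also: 0% = Melanotan II alone and 100% = Melanotan II plus saturating MCL0020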
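system = U2OS cells with stable human MC4R expression | also added = Melanotan II challenge after compound preincubation | dosing = one concentration, 6.5 µM nominal | incubation = compound 30 min, challenge 1 h, detection 1 h | measured by = TR-FRET with Eu-cAMP and labeled anti-cAMP, 671 nm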
MPTP inh: mitochondrial permeability transition pore inhibitors, primary screen, biochemical, isolated mouse mitochondria, absorbance; Ca2+ swelling absorbance, 30 min; inhibition, % at 10 µM; 360,000 tested, 1.4% active;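 active = inhibition of 50% or more, scaled per plate between neutral and stimulator controls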;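 also: 0% = DMSO wells given calcium and 100% = 1 mM EGTA wells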
SMARCA2 act: SMARCA2 (BRM) function activators, primary screen, cell-based, luminescence, high throughput; MG213 cells, MMTV-luciferase reporter, dexamethasone, overnight; activation, % at 9.1 µM; 370,000 tested, 1% active; AID 652017, 2013; in the data active = activation above about 7.8%;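 also: 0% = vehicle wells and 100% = reference activator wells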
ATG4B conf: ATG4B protease inhibitors, retest, confirmation, biochemical, fluorescence, single concentration | inhibition, % at 8.33 µM | shares compounds with ATG4B inhibitor | ATG4B protease fluorescent substrate cleavage assay | 320 tested, 92% active; in the data active = inhibition above about 39%
PLA2 ctr: PLA2 enzyme inhibition, counter-screen for ATG4B inhibitor project, biochemical, single concentration, uHTS hits; shares compounds with ATG4B inhibitor; purified PLA2, NBD-C6-HPC fluorescence, 45 min; inhibition, % at 8.33 µM; 1,600 tested, 66% active; in the data active = inhibition above about 50%
Target sequence (P04054 whole entry, looked up): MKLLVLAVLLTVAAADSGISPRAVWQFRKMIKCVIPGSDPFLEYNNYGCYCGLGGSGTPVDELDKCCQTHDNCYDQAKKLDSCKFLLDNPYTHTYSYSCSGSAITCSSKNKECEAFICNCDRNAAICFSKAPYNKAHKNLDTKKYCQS
The depositor's hits bear a star; / = no result given. Sampled rows, rich in hits. Any-hit rate of the full collection: about 4.1%.

SMILES	ATG4B inhibitor	MC4R ag barr	MC4R antag cAMP	MPTP inh	SMARCA2 act	PLA2 ctr	others
Cc1ccc(NC(=O)c2cc(NC(=O)CCC(=O)O)ccc2N2CCCCC2)cc1	46*	1	16	-4	-2	49
CCn1c(COc2ccc(Cl)cc2)nnc1SC1CCc2ccccc2C1=O (stereo not given)	88*	2	5	11	-3	84*
CCC(=O)NC(=S)Nc1ccc(NC(=O)COc2ccc([N+](=O)[O-])cc2)cc1	7	-3	10	9	0	/
COCCN(CCOC)C(=O)c1sc2nc(-c3ccccc3)cn2c1C	-3	1	1	-1	2	/
Cc1cccc2nc(-c3cccnc3)c(NCCC(C)C)n12	40*	1	9	3	-2	51*
COC(=O)[C@]12C[C@H](CC(=O)N3CCCCC3)C(=O)N(Cc3cccc4ccccc34)C1=C[C@H](C1CCCC1)O[C@@H]2C	/	/	/	/	-6	/
CCOC(=O)c1ccc(N=C2SC(C(=O)Nc3ccc(C(=O)O)cc3)CC(=O)N2Cc2cccs2)cc1 (stereo not given)	55*	-3	17	0	-3	55*
CCCC(=O)OC[C@H]1CN(C2CCCC2)S(=O)(=O)c2c(Oc3ccc(F)cc3)cccc2O1	/	/	/	/	2	/
COc1ccc(NN=Nc2ccc([N+](=O)[O-])cc2)cc1	-2	2	3	5	0	/
S=C(NCc1ccccc1)NC1CCCc2ccccc21 (stereo not given)	78*	0	24	1	-7	78*
COc1cc(OC)cc(OC(=O)C2CCN(C(=O)c3ccc(F)cc3)CC2)c1	3	-2	15	-1	-2	/
CC1(C)CC(NC(=S)NCc2ccco2)CC(C)(C)N1	-2	-3	2	-1	-2	/
Cc1ccc(C)c(NC(=O)CN2C(=O)CCSc3ccccc32)c1	/	/	/	/	-1	/
Cc1ccc(-c2csc(N/N=C/c3ccco3)n2)cc1	41*	0	9	2	5	38
O=Cc1ccccc1OCCCOc1cccc2cccnc12	65*	-1	-20	2	7	75*
Cc1cccc(C)c1NC(=O)CSc1nc(COc2ccccc2)nc2ccccc12	-10	7	11	3	-4	/
Cc1cccc(N=C2NC(=O)/C(=C/C=C/c3ccco3)S2)c1C	83*	-1	8	3	0	51*
O=[N+]([O-])c1cccc(-c2nc(NCc3ccccc3)c3ccccc3n2)c1	-2	-1	5	25	-3	/
CCCCOc1ccc(C(=O)NC2CCCCN(C(C)C)C2=O)cc1 (stereo not given)	/	/	/	/	-4	/
COc1ccc(CC(N)c2csc(NC(=O)Nc3cccc(C(F)(F)F)c3)n2)cc1 (stereo not given)	/	0	2	2	-6	/
COC[C@@H]1CCCN1c1ccc2c(c1)OCCCN(C1CC1)S2(=O)=O	/	/	/	/	-1	/
CC(/C=C1\SC(=S)N(c2ccc(C(=O)O)cc2)C1=O)=C\c1ccccc1	52*	0	9	32	-4	47	ATG4B conf=44*
O=C(Nc1nc2nc(-c3ccccc3)cc(-c3ccccc3)n2n1)c1ccco1	42*	-2	14	-1	-4	51*
COCCNc1nc(CSc2ccccc2)nc2sc(C)c(C)c12	46*	-1	1	0	-3	49
Cc1ccc(-c2[nH]nc3c2C(c2ccc(OC(=O)N4CCOCC4)cc2)C(C#N)=C(N)O3)cc1 (stereo not given)	43*	-2	15	1	/	42	ATG4B conf=78*
SMILES	ATG4B inhibitor	MC4R ag barr	MC4R antag cAMP	MPTP inh	SMARCA2 act	PLA2 ctr	others
O=C(CSCc1cccc(Cl)c1)Nc1ccccc1-c1ccccc1	47*	1	6	1	-2	51*
O=C1C2C3C=CC(C3)C2C(=O)N1/N=C/c1cn(Cc2ccc(F)cc2)c2ccccc12 (stereo not given)	48*	-3	1	1	-2	70*
O=C(OCc1cn(Cc2ccc(F)cc2F)nn1)N1CCOCC1	/	/	/	/	-2	/
COC(=O)C1=C(C)N(Cc2cccc(C(F)(F)F)c2)C(=NCC2CC2)NC1c1ccc(F)cc1 (stereo not given)	/	/	/	/	-7	/
CCOC(=O)c1c(NC(=O)C(C)Sc2nnc(C)c(=O)[nH]2)sc2c1CCCC2 (stereo not given)	62*	-4	2	2	-2	65*
Cc1ccc2c(c1)c1c(n2C)C(C(N)=O)CCC1 (stereo not given)	62*	-2	3	10	1	69*
CCOC(=O)c1cc2c(C)n(-c3ccc(OCC)cc3)c(C)c2ccc1=O	12	-2	3	10	2	/
Cc1cc(NS(=O)(=O)c2ccc(Nc3nc(-c4ccc(C)c(C)c4)cs3)cc2)no1	44*	1	23	-28	0	38	ATG4B conf=71*
S=C(NCc1ccco1)NC1CCCc2ccccc21 (stereo not given)	63*	-1	5	43	2	48
COc1cc(-c2nnc(SCc3c(F)cccc3Cl)o2)cc(OC)c1OC	42*	0	-3	-7	/	57*
O=C(C(=O)N1CCC(CNS(=O)(=O)c2ccccc2OC(F)(F)F)CC1)c1cccs1	/	/	/	/	-4	/
COC(=O)[C@]12C[C@H](CC(=O)N3CCCCC3)C(=O)N(CCc3ccc(OC)c(OC)c3)C1=C[C@H](COCc1ccccc1)O[C@@H]2C	/	/	/	/	-4	/
O=C(Cn1nnc(-c2ccc(N3CCOCC3)cc2)n1)c1ccc(F)cc1	/	/	/	/	-3	/
COc1cccc(OC)c1C(=O)Nc1cccc(-c2nc3ccccc3[nH]2)c1	53*	-1	7	0	-2	62*
Cc1noc(/C=C/c2ccco2)c1S(=O)(=O)N1CCC(C(=O)N2CCc3ccccc3C2)CC1	73*	-2	0	7	/	75*
Fc1ccc(NCc2ccccc2F)cc1Cl	41*	1	-6	3	3	29	ATG4B conf=69*
